The values that follow come from the RNAGym collection of RNA variant scans (doi:10.1126/science.aae0568).

Fewer inactive variants are shown than the library holds.

B1: tRNA (parent)
chain: GUUCCGUUGGCGUAAUGGUAACGCGUCUCCCUCCUAAGGAGAAGACUGCGGGUUCGAGUCCCGUACGGAACG

In the data set the parent is B1. The experiment in a line: yeast fitness relative to wild type (ratio to wild type); higher = fitter; tRNA-Arg(CCU), competitive growth, 37 C, YPD. Summed up:
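Genotype frequency changes were the basis for Darwinian fitness relative to wild type. The frequencies came from 100-nucleotide paired-end sequencing of gene amplicons from the start population and each end population of pooled yeast strains with tRNA-Arg(CCU) gene variants at the native locus. Competition ran in YPD at 37°C for 24 hours in six replicates, genotypes needed ≥ 100 starting reads, and estimates < 0.5 were set to 0.5.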
Take GUUCCGUUGGCGUAAUGGUAACGCGUCUCCCUCCUAAGAAGAAAACUGCGGGUUCGAGUCCCGUACGGAACG [G39A G44A]: the yeast fitness amounted to 0.846.

For GUUCCGUUGGCGUAAUGGUAACGCGUCUCCCUCCUAAGCAGAAGACUGAGAGUUCGAGUCCCGUACGGAACG [G39C C49A G51A], the yeast fitness is at most 0.5.

GUUCCGUUGGCGUAAUGGUAACGCGUCUCCCUCCUAAGCAGAGGACUGCGGGUUCGCGUCCCGUACGGAACG [G39C A43G A57C]: the yeast fitness was at most 0.5.

For GUUCCGUUGGCGUAAUGGUAACGCGUCUCCCUCCUAAGCAGAAGGCUGCGGGUUCGAGUCCCGUACGGAACG [G39C A45G], the yeast fitness is 0.661.

GUUCCGUUGGCGUAAUGGUAACGCGUCUCCCUCCUAAGUAGAAGGCUGCGAGUUCGAGUCCCGUACGGAACG [G39U A45G G51A]: the yeast fitness is 0.527.

As for GUUCCGUUGGCGUAAUGGUAACGCGUCUCCCUCCUAAGCAGAAGAGUGCGGGUUCGAGUCCCGUACGGAUCG [G39C C46G A70U], the yeast fitness was found to be 0.603.

Turning to GUUCCGUUGGCGUAAUGGUAACGCGUCUCCCUCCUAAGGCGAGGACUGCGGGUUCGAGUUUCGUACGGAACG [A40C A43G C60U C61U], the yeast fitness was at most 0.5.

For GUUCCGUUGGCGUAAUGGUAACGCGUCUCCCUCCUAAGAAGAAGACUGCGGGUUCGAGUCCUGUACGGAUCG [G39A C62U A70U], the yeast fitness is 0.593.

Turning to GUUCCGUUGGCGUAAUGGUAACGCGUCUCCCUCCUAAGCAGAAGACUGCGGGUUCGAGCCCCGCACGGACCG [G39C U59C U64C A70C], the yeast fitness is at most 0.5.

With GUUCCGUUGGCGUAAUGGUAACGCGUCUCCCUCCUAAGCAGAAGACUGCGGAUUCGAGUCCCGUACGAAACG [G39C G52A G68A], the yeast fitness was at most 0.5.

GUUCCGUUGGCGUAAUGGUAACGCGUCUCCCUCCUAAGUAGAAGGCUGCCGGUACGAGUCCCGUACAGAACG [G39U A45G G50C U54A G67A]: the yeast fitness came to 0.673.

For the variant GUUCCGUUGGCGUAAUGGUAACGCGUCUCCCUCCUAAGGCGCAGACUGGGGGUUCGAGUCCCGUACGGAACG [A40C A42C C49G], the yeast fitness was at most 0.5.

As to GUUCCGUUGGCGUAAUGGUAACGCGUCUCCCUCCUAAGAAGAAGACCGCGGGUUCGAGUCCCGUACGGAACG [G39A U47C], the yeast fitness was found to be 1.

With GUUCCGUUGGCGUAAUGGUAACGCGUCUCCCUCCUAAGGCGUAGACUGCGGGCUCGAGUCGCGUACGGAACG [A40C A42U U53C C61G], the yeast fitness was at most 0.5.

On to GUUCCGUUGGCGUAAUGGUAACGCGUCUCCCUCCUAAGCAGAAGACUGCGCGUUGGAGUCCCGUACGGAACG [G39C G51C C55G], for which the yeast fitness is at most 0.5.

For GUUCCGUUGGCGUAAUGGUAACGCGUCUCCCUCCUAAGGCGUAGACUGGGGGUUCGAGUCCCGUACGGAACG [A40C A42U C49G], the yeast fitness amounted to 0.624.

Consider GUUCCGUUGGCGUAAUGGUAACGCGUCUCCCUCCUAAGAAGAAGACUGCGGGUUCGAGUCCCGUACGCAACG [G39A G68C], for which the yeast fitness was 0.806.

Consider GUUCCGUUGGCGUAAUGGUAACGCGUCUCCCUCCUAAGAAGAAGACUGCGGGUUCGAGUCCCGUACGAAACG [G39A G68A], for which the yeast fitness amounted to 0.853.

With GUUCCGUUGGCGUAAUGGUAACGCGUCUCCCUCCUAAGAAGAAGACUGCGGGUUCGAGUCCUGUACGGAACG [G39A C62U], the yeast fitness came out at 1.05.

In the case of GUUCCGUUGGCGUAAUGGUAACGCGUCUCCCUCCUAAGCAGAACACUGCGGCUUCGAGUCCCGUACGGAACG [G39C G44C G52C], the yeast fitness turned out to be 0.623.

As to GUUCCGUUGGCGUAAUGGUAACGCGUCUCCCUCCUAAGCAGAAGACUGCGGGUUUGAGUCCCGUACGGAACG [G39C C55U], the yeast fitness was found to be 0.572.

For the variant GUUCCGUUGGCGUAAUGGUAACGCGUCUCCCUCCUAAGAAGAAGACUGCGGGUUCGAGUCCCGCACGGAACG [G39A U64C], the yeast fitness is 1.01.

For GUUCCGUUGGCGUAAUGGUAACGCGUCUCCCUCCUAAGCAGAAGACUGGGGGUUCGAGUCCCGUUCGGAACG [G39C C49G A65U], the yeast fitness was at most 0.5.

For GUUCCGUUGGCGUAAUGGUAACGCGUCUCCCUCCUAAGCGGAAGACUCCGGGUUCGAGUCCCGUACGGAACG [G39C A40G G48C], the yeast fitness is at most 0.5.

Take GUUCCGUUGGCGUAAUGGUAACGCGUCUCCCUCCUAAGAAGAAGACUGCGGCUUCGAGUCCCGUACGGAACG [G39A G52C]: the yeast fitness worked out at 0.612.

GUUCCGUUGGCGUAAUGGUAACGCGUCUCCCUCCUAAGCAGAAAACUGCGGGUUCGAGUCCGGUACGGAACG [G39C G44A C62G]: the yeast fitness amounted to 0.589.

Turning to GUUCCGUUGGCGUAAUGGUAACGCGUCUCCCUCCUAAGCAGAAGACUGCGGGUGCGAGUCCCGUACGGAACG [G39C U54G], the yeast fitness came out at 0.547.

Regarding GUUCCGUUGGCGUAAUGGUAACGCGUCUCCCUCCUAAGCAGAAGACUGCGGGUUCCGGUCCCGUACGGAACG [G39C G56C A57G], the yeast fitness was at most 0.5.

GUUCCGUUGGCGUAAUGGUAACGCGUCUCCCUCCUAAGCAGAAGACUGGGGGUUCGAGUCCCGUAUGGAACG [G39C C49G C66U]: the yeast fitness is at most 0.5.

GUUCCGUUGGCGUAAUGGUAACGCGUCUCCCUCCUAAGCAGCAGACUGCGGGUUCGAGUCCUGUACGGCACG [G39C A42C C62U A69C]: the yeast fitness was at most 0.5.

With GUUCCGUUGGCGUAAUGGUAACGCGUCUCCCUCCUAAGCAGAAGACUGUGGGUUCGAGUCCCGUUCGGAACG [G39C C49U A65U], the yeast fitness is at most 0.5.

Consider GUUCCGUUGGCGUAAUGGUAACGCGUCUCCCUCCUAAGAAGAAGACUACGGGUUCGAGUCCCGUACGGAACG [G39A G48A], for which the yeast fitness worked out at 0.94.

Turning to GUUCCGUUGGCGUAAUGGUAACGCGUCUCCCUCCUAAGAAGAAGACUCCGGGUUCGAGUCACGUACGGAACG [G39A G48C C61A], the yeast fitness was at most 0.5.

Take GUUCCGUUGGCGUAAUGGUAACGCGUCUCCCUCCUAAGCAGACGGCUGCGGGUUCGAGUGCCGUACGGAACG [G39C A43C A45G C60G]: the yeast fitness was at most 0.5.

Consider GUUCCGUUGGCGUAAUGGUAACGCGUCUCCCUCCUAAGCAGAAGACUGCGGGUUCGAGUCCCGUACGUAACG [G39C G68U], for which the yeast fitness stood at 0.762.

Take GUUCCGUUGGCGUAAUGGUAACGCGUCUCCCUCCUAAGGCGAGGACUGCGGGUUCGAGUCGCGUAUGGAACG [A40C A43G C61G C66U]: the yeast fitness is 0.683.

Regarding GUUCCGUUGGCGUAAUGGUAACGCGUCUCCCUCCUAAGAAGAAGACUGCGGGAUCGAGUCCCGUACGGAGCG [G39A U53A A70G], the yeast fitness is at most 0.5.
